Consider seven compounds from ChEMBL document CHEMBL2057097, “Synthesis and biological evaluation of rebeccamycin analogues modified at the imide moiety” (Bioorg Med Chem Lett, 2012).

Some results are limits rather than exact numbers.

The subject of data set [1] is A2780. In words: Cytotoxicity against human A2780 cells after 72 hrs by sulforhodamine B assay. Type of data set: functional, cell-based. As to conditions: A2780, 72 h. Put shortly: (§1)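 Cells seeded (A2780 2000, H460 1500, GLC-4 1500 per well), incubated 24 h at 37 °C, 5% CO₂. Compounds from DMSO diluted in saline, tested over 0.001 to 10 range. 24 h exposure, two PBS washes, then 72 h in drug-free medium. Viability by SRB; IC50 from survival-versus-concentration curve against untreated control.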
A general note: Sulforhodamine B stains cellular protein and so reports cell mass.

A further data set relates to NCI-H460. In words: Cytotoxicity against human NCI-H460 cells after 72 hrs by sulforhodamine B assay. Type of data set: functional, cell-based. As to conditions: NCI-H460, 72 h. Put shortly:
as §1

Data set [2] can be described thus: Cytotoxicity against human GLC4 cells after 72 hrs by sulforhodamine B assay. Type of data set: functional, cell-based. As to conditions: GLC4, 72 h. Put shortly: as §1
Data set [3] deals with A2780. In words: Ratio of IC50 for edotecarin to compound IC50 for human A2780 cells after 72 hrs by sulforhodamine B assay. It is filed as functional.
Data set [4] concerns A2780. Nature of the data set: Antitumor activity against human A2780 cells xenografted in athymic harlan mouse assessed as tumor volume inhibition at 90 mg/kg, […] Q4D for 4 weeks. It is filed as functional. The note with it: A2780, 672 h. In outline: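 Female athymic nude mice, 6–8 weeks old, five per group, implanted s.c. in right flank with A2780 cells (10 × 10⁶ cells/flank in 0.2 ml 0.9% NaCl). Treatment began at tumours approximately 50 mm³. Compound dissolved in sterile water, diluted in saline, given i.v. q4dx4 at 10 ml/kg. Calliper length/width; TV = width² × length/2. TVI versus controls at nadir of treated group; deaths recorded.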
Background: In xenograft studies the graft and the host belong to different species.

For a further data set, the system named is Mus musculus. Nature of the data set: Toxicity in athymic Harlan mouse xenografted with human A2780 cells assessed as mortality at 90 mg/kg, iv administered Q4D for 4 weeks. Type of data set: organism-based. Also on record: dose 90 mg/kg, route intravenous. The note with it: in vivo, 672 h. In outline: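 Female athymic nude mice (6–8 weeks old, five per group) received 10 × 10⁶ A2780 cells s.c. in the right flank, suspended in 0.9% NaCl. Dosing began at tumours of about 50 mm³. The drug was dissolved in sterile water for injection, diluted in saline just before use, and given i.v. q4dx4 (twice weekly) at 10 ml/kg. Read-out was deaths out of total mice.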

As a reminder, the IC50 is the concentration that gives 50% inhibition. On to `O=C1c2c(c3c4ccc(O)cc4n([C@@H]4O[C@H](CO)[C@@H](O)[C@H](O)[C@H]4O)c3c3[nH]c4cc(O)ccc4c23)C(=O)N1NC1C(O)CCCC1O` (some centres not stated), for which the results for the IC50 (in the data set with A2780 [1]; with NCI-H460; in data set [2]) were 0.09 µM, over 0.25 µM and 0.101 µM, respectively.

By inhibition in vivo is commonly meant the share of the control response that was lost under treatment. For `O=C1c2c(c3c4ccc(O)cc4n([C@@H]4O[C@H](CO)[C@@H](O)[C@H](O)[C@H]4O)c3c3[nH]c4cc(O)ccc4c23)C(=O)N1NC1COCOC1`, the IC50 in the data set with A2780 [1] was 0.0007 µM; in the data set on NCI-H460, over 0.25 µM; in data set [2], 0.0007 µM. In addition, in the data set with A2780 [3], the “Ratio IC50” value came out at 10. Further, in the data set with A2780 [4], the inhibition in vivo at 90 mg/kg amounted to 99.7%. Moreover, the Activity result in the data set on Mus musculus is “Non-toxic”.

On to `CC[C@@]1(O)C(=O)OCc2c1cc1n(c2=O)Cc2cc3ccccc3nc2-1` [CAMPTOTHECIN], for which the IC50 in the data set on A2780 [1] turned out to be 0.007 µM; in the data set on NCI-H460 it was 0.005 µM; in data set [2] it was 0.01 µM.

As for `O=C1c2c(c3c4ccc(O)cc4n([C@@H]4O[C@H](CO)[C@@H](O)[C@H](O)[C@H]4O)c3c3[nH]c4cc(O)ccc4c23)C(=O)N1NC(CO)CO` [EDOTECARIN], the IC50 was 0.0065 µM in the data set on A2780 [1], 0.193 µM in the data set on NCI-H460 and 0.0008 µM in data set [2]. Moreover, the inhibition in vivo at 90 mg/kg with A2780 [4] amounted to 99.8%. Besides, the Activity result in the data set with Mus musculus is on record as “Non-toxic”.

With `O=C1c2c(c3c4ccc(O)cc4n([C@@H]4O[C@H](CO)[C@@H](O)[C@H](O)[C@H]4O)c3c3[nH]c4cc(O)ccc4c23)C(=O)N1N1CCOCC1`, the values for the IC50 (in the data set on A2780 [1]; with NCI-H460; in data set [2]) were 0.054 µM, over 1 µM and 0.09 µM, respectively.

As to `COCC(COC)NN1C(=O)c2c(c3c4ccc(O)cc4n([C@@H]4O[C@H](CO)[C@@H](O)[C@H](O)[C@H]4O)c3c3[nH]c4cc(O)ccc4c23)C1=O`, the IC50 in the data set on A2780 [1] is 0.0127 µM; in the data set on NCI-H460, over 0.125 µM; in data set [2] it was 0.0038 µM.

Regarding `O=C1c2c(c3c4ccc(O)cc4n([C@@H]4O[C@H](CO)[C@@H](O)[C@H](O)[C@H]4O)c3c3[nH]c4cc(O)ccc4c23)C(=O)N1NCC1COCO1` (some centres not stated), the IC50 with A2780 [1] was 0.0017 µM; with NCI-H460, over 1 µM; in data set [2] it was 0.0008 µM. The “Ratio IC50” value in the data set with A2780 [3] is listed as 3.
